Assay results published in ChEMBL document CHEMBL3044755, “5-Methyl-1,2,3-thiadiazoles synthesized via ugi reaction and their fungicidal and antiviral activities” (J Agric Food Chem, 2010).

Columns and labels:
Format in all cases: functional
[1] = tested on: Rhizoctonia solani; experiment: Fungicidal activity against Rhizoctonia solani at 50 ug/ml by growth inhibition method; conditions: read-out: GI
Method in brief: (§1)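 Mycelial growth inhibition on potato dextrose agar. The panel covered Alternaria solani, Botrytis cinerea, Cercospora arachidicola, C. beticola, Colletotrichum lagenarium, Fusarium oxysporum, Gibberella zeae, Puccinia triticina, Phytophthora infestans, Physalospora piricola, Pellicularia sasakii and Rhizoctonia solani.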

[2] = tested on: Puccinia triticina; experiment: Fungicidal activity against Puccinia triticina at 50 ug/ml by growth inhibition method; conditions: read-out: GI; method in brief: as §1
[3] = tested on: Thanatephorus cucumeris; experiment: Fungicidal activity against Thanatephorus cucumeris at 50 ug/ml by growth inhibition method; conditions: read-out: GI; method in brief: as §1
[4] = tested on: Botryosphaeria berengeriana; experiment: Fungicidal activity against Botryosphaeria berengeriana at 50 ug/ml by growth inhibition method; conditions: read-out: GI; method in brief: as §1
[5] = tested on: Phytophthora infestans; experiment: Fungicidal activity against Phytophthora infestans at 50 ug/ml by growth inhibition method; conditions: read-out: GI; method in brief: as §1
[6] = tested on: Fusarium graminearum; experiment: Fungicidal activity against Fusarium graminearum at 50 ug/ml by growth inhibition method; conditions: read-out: GI; method in brief: as §1
[7] = tested on: Colletotrichum lagenaria; experiment: Fungicidal activity against Colletotrichum lagenaria at 50 ug/ml by growth inhibition method; conditions: read-out: GI; method in brief: as §1
[8] = tested on: Cercospora beticola; experiment: Fungicidal activity against Cercospora beticola at 50 ug/ml by growth inhibition method; conditions: read-out: GI; method in brief: as §1
[9] = tested on: Mycosphaerella arachidis; experiment: Fungicidal activity against Mycosphaerella arachidis at 50 ug/ml by growth inhibition method; conditions: read-out: GI; method in brief: as §1
[10] = tested on: Alternaria solani; experiment: Fungicidal activity against Alternaria solani at 50 ug/ml by growth inhibition method; conditions: read-out: GI; method in brief: as §1
[11] = tested on: Tobacco mosaic virus; experiment: In vitro antiviral activity against Tobacco mosaic virus (TMV) infected tobacco leaves at 100 ug/ml
[12] = tested on: Tobacco mosaic virus; experiment: In vitro antiviral activity against Tobacco mosaic virus (TMV) infected tobacco leaves at 500 ug/ml

SMILES | inhibition of growth at 50 µg/mL [1] | inhibition of growth at 50 µg/mL [2] | inhibition of growth at 50 µg/mL [3] | inhibition of growth at 50 µg/mL [4] | inhibition of growth at 50 µg/mL [5] | inhibition of growth at 50 µg/mL [6] | inhibition of growth at 50 µg/mL [7] | inhibition of growth at 50 µg/mL [8] | inhibition of growth at 50 µg/mL [9] | inhibition of growth at 50 µg/mL [10] | inhibition at 100 µg/mL [11] | inhibition at 500 µg/mL [12]
Cc1ccc(N(C(=O)c2nnsc2C)C(C(=O)NC2CCCCC2)c2ccc(O)cc2)cc1F (stereo not drawn) | 22% | 0% | 0% | 0% | 25% | 14% | 36% | 25% | 45% | 13% | 9% | 34%
Cc1cccc(C(C(=O)NC(C)C)N(C(=O)c2nnsc2C)c2ccc(C)c(F)c2)c1 (stereo not drawn) | 0% | 0% | 0% | 0% | 13% | 0% | 0% | 25% | 9% | 0% | 14% | 35%
Cc1ccc(N(C(=O)c2nnsc2C)C(C(=O)NC(C)C)c2ccccc2C)cc1F (stereo not drawn) | 22% | 0% | 0% | 0% | 31% | 27% | 50% | 0% | 36% | 56% | 36% | 55%
Cc1ccc(N(C(=O)c2nnsc2C)C(C(=O)NC(C)C)c2cccc(O)c2)cc1F (stereo not drawn) | 2% | 0% | 0% | 0% | 38% | 0% | 14% | 11% | 0% | 0% | 4% | 20%
Cc1ccc(N(C(=O)c2nnsc2C)C(C(=O)NC(C)C)c2ccccc2O)cc1F (stereo not drawn) | 26% | 0% | 41% | 19% | 0% | 50% | 50% | 0% | 0% | 0% | 27% | 56%
Cc1ccc(N(C(=O)c2nnsc2C)C(C(=O)NC2CCCCC2)c2ccccc2)cc1F (stereo not drawn) | 0% | 0% | 65% | 69% | 38% | 27% | 0% | 0% | 18% | 25% | 51% | 71%
Cc1ccc(N(C(=O)c2nnsc2C)C(C(=O)NC2CCCCC2)c2ccc([N+](=O)[O-])cc2)cc1F (stereo not drawn) | 2% | 0% | 0% | 0% | 50% | 0% | 14% | 25% | 45% | 0% | 8% | 70%
Cc1ccc(N(C(=O)c2nnsc2C)C(C(=O)NC2CCCCC2)c2cccc([N+](=O)[O-])c2)cc1F (stereo not drawn) | 4% | 0% | 0% | 0% | 44% | 0% | 0% | 25% | 0% | 0% | 9% | 57%
Cc1ccc(N(C(=O)c2nnsc2C)C(C(=O)NC2CCCCC2)c2ccccc2[N+](=O)[O-])cc1F (stereo not drawn) | 9% | 0% | 0% | 12% | 50% | 0% | 0% | 25% | 27% | 0% | 5% | 11%
